Values after ≈ are worked out from the molar mass of the structure shown. Active and inactive are the calls of the source. The calls are words filed in the database; no cut-off is given here.
Legend:
Cytochrome P450 2D6 = Cytochrome P450 2D6 (Homo sapiens, UniProt P10635); test: Inhibition of human liver microsome CYP2D6; assay type: ADME, microsomes
In short: (§1)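 Done in duplicate with 0.03-0.2 mg/mL human liver microsomes, 1 mM NADPH and 50 mM potassium phosphate, pH 7.4. Probe substrates: 30 µM phenacetin (1A2), 7.5 µM diclofenac (2C9), 50 µM […], 10 µM dextromethorphan (2D6), and 50 µM phenacetin, 50 µM midazolam or 1.5 µM felodipine (3A4). Drug was tested at 0-1000 µM. Reactions were quenched with ice-cold acetonitrile after 7-30 min and analysed by LC/MS.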

[1] = Cmax in Sprague-Dawley rat at 20 mg/kg, po; assay type: ADME, organism-based; set-up: dose 20 mg/kg, route oral; conditions: in vivo
[2] = Clearance in mouse at 4 mg/kg, iv; assay type: ADME, organism-based; set-up: dose 4 mg/kg, route intravenous; conditions: in vivo
[3] = Half life in Sprague-Dawley rat at 20 mg/kg, po; assay type: ADME, organism-based; set-up: dose 20 mg/kg, route oral; conditions: in vivo
Rattus norvegicus [4] = test: Increase in bone marrow myeloid/erythroid ratio in Sprague-Dawley rat at 600 mg/kg/day, po after 14 days; assay type: ADME, organism-based; set-up: route oral; conditions: in vivo, 336 h
Cytochrome P450 2C9 = Cytochrome P450 2C9 (Homo sapiens, UniProt P11712); test: Inhibition of human liver microsome CYP2C9; assay type: ADME, microsomes; in short: as §1
Sequence of Cytochrome P450 2C9 (P11712 whole entry): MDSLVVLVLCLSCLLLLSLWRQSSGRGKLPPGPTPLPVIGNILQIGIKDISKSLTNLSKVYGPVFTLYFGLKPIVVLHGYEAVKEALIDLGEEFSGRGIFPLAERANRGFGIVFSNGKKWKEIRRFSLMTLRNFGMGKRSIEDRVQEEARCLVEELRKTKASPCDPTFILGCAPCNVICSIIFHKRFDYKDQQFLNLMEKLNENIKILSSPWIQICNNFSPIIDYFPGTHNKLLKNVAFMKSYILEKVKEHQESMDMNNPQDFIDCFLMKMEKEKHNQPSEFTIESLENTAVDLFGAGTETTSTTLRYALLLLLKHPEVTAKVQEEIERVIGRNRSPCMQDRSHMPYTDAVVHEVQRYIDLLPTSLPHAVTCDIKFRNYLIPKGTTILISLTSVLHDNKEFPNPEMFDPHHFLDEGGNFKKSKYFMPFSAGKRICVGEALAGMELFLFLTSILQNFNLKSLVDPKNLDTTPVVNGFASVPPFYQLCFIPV

[5] = Half life in dog at 20 mg/kg, po; assay type: ADME, organism-based, Canis lupus familiaris; set-up: dose 20 mg/kg, route oral; conditions: in vivo
Staphylococcus aureus [6] = test: Antibacterial activity against methicillin-resistant Staphylococcus aureus SA1417 by micro-broth technology; assay type: functional
Streptococcus pneumoniae [7] = test: Antibacterial activity against levofloxacin-penicillin-resistant Streptococcus pneumoniae SV1 SP3 by microbroth technology; assay type: functional
In short: (§2)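 Drug-resistant panel strains (levofloxacin/oxacillin-resistant S. aureus, levofloxacin/penicillin-resistant S. pneumoniae, vancomycin-resistant E. faecalis and E. faecium). Broth microdilution MIC in µg/mL; value reported as MIC90 across the strains of each resistant group.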

Staphylococcus = test: Bacteriostatic activity against Staphylococcus after 48 hrs by time kill study; assay type: functional, organism-based
Canis familiaris [8] = test: AUC in dog at 20 mg/kg, po; assay type: ADME, organism-based, Canis lupus familiaris, Plasma; set-up: dose 20 mg/kg, route oral; conditions: in vivo
Cytochrome P450 3A4 = Cytochrome P450 3A4 (Homo sapiens, UniProt P08684); test: Inhibition of human liver microsome CYP3A4; assay type: ADME, microsomes; in short: as §1
Sequence of Cytochrome P450 3A4 (P08684 whole entry): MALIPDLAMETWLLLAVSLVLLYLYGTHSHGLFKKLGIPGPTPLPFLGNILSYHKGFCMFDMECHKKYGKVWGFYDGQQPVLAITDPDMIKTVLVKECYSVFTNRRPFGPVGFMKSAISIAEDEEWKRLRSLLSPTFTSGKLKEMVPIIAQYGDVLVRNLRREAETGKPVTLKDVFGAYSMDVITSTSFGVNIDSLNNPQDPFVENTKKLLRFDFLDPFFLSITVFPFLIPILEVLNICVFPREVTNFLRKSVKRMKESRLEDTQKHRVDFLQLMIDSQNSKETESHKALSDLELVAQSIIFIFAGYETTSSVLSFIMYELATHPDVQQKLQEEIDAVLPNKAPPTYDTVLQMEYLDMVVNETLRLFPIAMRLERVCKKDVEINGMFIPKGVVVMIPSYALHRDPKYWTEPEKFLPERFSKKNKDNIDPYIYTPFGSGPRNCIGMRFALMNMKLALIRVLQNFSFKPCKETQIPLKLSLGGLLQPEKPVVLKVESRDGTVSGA

Rattus norvegicus [9] = test: Effect on hematology in Sprague-Dawley rat assessed as increase in red blood cells at 600 mg/kg/day, po after 14 days; assay type: ADME, organism-based; set-up: route oral; conditions: in vivo, 336 h
In short: (§3)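 Female Sprague-Dawley rats received vehicle or drug by oral gavage daily for 14 days, at doses of 40-1000 (mg/kg)/day across the studies. End points were moribundity or lethality, hematology (RBC, hemoglobin, hematocrit, reticulocytes), bone marrow M:E ratio and plasma AUC(0-24).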

Rattus norvegicus [10] = test: Effect on hematology in Sprague-Dawley rat assessed as decrease in reticulocytes at 600 mg/kg/day, po after 14 days; assay type: ADME, organism-based; set-up: route oral; scale not given: the % may be the effect or the level left; conditions: in vivo, 336 h; in short: as §3
Staphylococcus aureus [11] = test: Antibacterial activity against Staphylococcus aureus UC76 in po dosed CD1 mouse systemic infection model assessed as mortality after 7 days; assay type: functional
Rattus norvegicus [12] = test: Effect on hematology in Sprague-Dawley rat assessed as increase in hematocrit at 600 mg/kg/day, po after 14 days; assay type: ADME, organism-based; set-up: route oral; conditions: in vivo, 336 h; in short: as §3
Staphylococcus aureus [13] = test: Antibacterial activity against levofloxacin-oxacillin-resistant Staphylococcus aureus UC76 SA1 by micro-broth technology; assay type: functional; in short: as §2
Streptococcus pneumoniae [14] = test: Bactericidal activity against Streptococcus pneumoniae after 48 hrs by time kill study; assay type: functional, organism-based
In short: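 Time-kill study: bacteria exposed continuously to drug at 2-16× the MIC and sampled over 48 h to assess eradication.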

[15] = AUC in mouse at 20 mg/kg, po; assay type: ADME, organism-based; set-up: dose 20 mg/kg, route oral; conditions: plasma
Escherichia coli = test: Inhibition of protein synthesis in Escherichia coli by cell-free transcription-translation assay; assay type: functional
In short: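 E. coli cell-free coupled transcription/translation run in microtiter format with a luciferase reporter; luminescence was the read-out for protein synthesis.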

Rattus norvegicus [16] = test: Toxicity in Sprague-Dawley rat at 600 mg/kg/day, po after 14 days; assay type: organism-based; set-up: route oral; conditions: in vivo, 336 h; in short: as §3
Enterococcus faecalis = test: Antibacterial activity against vancomycin-resistant Enterococcus faecalis MGH2 EF1 by microbroth technology; assay type: functional; in short: as §2
Staphylococcus aureus [17] = test: Antibacterial activity against methicillin-resistant Staphylococcus aureus SA1417 in po dosed CD1 mouse systemic infection model assessed as mortality after 7 days; assay type: functional
Moraxella catarrhalis = test: Antibacterial activity against Moraxella catarrhalis by microbroth technology; assay type: functional
In short: (§4)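 MIC determined by broth microdilution, reported in µg/mL.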

Cytochrome P450 2C19 = Cytochrome P450 2C19 (Homo sapiens, UniProt P33261); test: Inhibition of human liver microsome CYP2C19; assay type: ADME, microsomes; in short: as §1
Sequence of Cytochrome P450 2C19 (P33261 whole entry): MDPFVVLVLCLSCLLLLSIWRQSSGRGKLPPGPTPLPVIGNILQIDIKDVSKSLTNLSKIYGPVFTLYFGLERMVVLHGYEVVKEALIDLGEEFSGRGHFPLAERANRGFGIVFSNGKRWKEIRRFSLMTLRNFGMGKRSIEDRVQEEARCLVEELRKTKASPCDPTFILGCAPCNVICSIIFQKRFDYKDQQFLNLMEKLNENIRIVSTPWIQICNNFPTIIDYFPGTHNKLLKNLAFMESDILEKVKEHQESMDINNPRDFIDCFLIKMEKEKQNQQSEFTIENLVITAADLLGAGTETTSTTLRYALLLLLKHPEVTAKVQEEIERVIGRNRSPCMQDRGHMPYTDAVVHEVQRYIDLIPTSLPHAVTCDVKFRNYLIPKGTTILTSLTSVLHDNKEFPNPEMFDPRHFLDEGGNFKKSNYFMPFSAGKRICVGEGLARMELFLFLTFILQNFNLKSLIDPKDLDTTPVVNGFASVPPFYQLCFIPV

[18] = Volume of distribution at steady state in mouse at 4 mg/kg, iv; assay type: ADME, organism-based; set-up: dose 4 mg/kg, route intravenous; conditions: in vivo, read-out: Vdss
Enterococcus faecium = test: Antibacterial activity against vancomycin-resistant Enterococcus faecium by micro-broth technology; assay type: functional; in short: as §2
[19] = Cmax in mouse at 20 mg/kg, po; assay type: ADME, organism-based; set-up: dose 20 mg/kg, route oral; conditions: in vivo
[20] = AUC (0 to 24 hrs) in Sprague-Dawley rat plasma at 200 mg/kg/day, po after 14 days; assay type: ADME, organism-based; set-up: dose 200 mg/kg/day, time < 24 hr, route oral; in short: as §3
Streptococcus pyogenes = test: Antibacterial activity against Streptococcus pyogenes C203 by micro-broth technology; assay type: functional
Rattus norvegicus [21] = test: AUC in Sprague-Dawley rat at 20 mg/kg, po; assay type: ADME, organism-based, Plasma; set-up: dose 20 mg/kg, route oral; conditions: in vivo
[22] = Cmax in dog at 20 mg/kg, po; assay type: ADME, organism-based, Canis lupus familiaris; set-up: dose 20 mg/kg, route oral; conditions: in vivo
[23] = Volume of distribution at steady state in dog at 4 mg/kg, iv; assay type: ADME, organism-based, Canis lupus familiaris; set-up: dose 4 mg/kg, route intravenous; conditions: in vivo, read-out: Vdss
[24] = AUC (0 to 24 hrs) in Sprague-Dawley rat plasma at 600 mg/kg/day, po after 14 days; assay type: ADME, organism-based; set-up: dose 600 mg/kg/day, time < 24 hr, route oral; in short: as §3
Rattus norvegicus [25] = test: Effect on hematology in Sprague-Dawley rat assessed as increase in hemoglobin at 600 mg/kg/day, po after 14 days; assay type: ADME, organism-based; set-up: route oral; conditions: in vivo, 336 h; in short: as §3
Rattus norvegicus [26] = test: Bioavailability in Sprague-Dawley rat at 20 mg/kg, po; assay type: ADME, organism-based; conditions: in vivo
[27] = molecular target: T1, Amine oxidase [flavin-containing] A (Homo sapiens, UniProt P21397); test: Inhibition of human recombinant MAOA
T1 sequence (P21397 whole entry): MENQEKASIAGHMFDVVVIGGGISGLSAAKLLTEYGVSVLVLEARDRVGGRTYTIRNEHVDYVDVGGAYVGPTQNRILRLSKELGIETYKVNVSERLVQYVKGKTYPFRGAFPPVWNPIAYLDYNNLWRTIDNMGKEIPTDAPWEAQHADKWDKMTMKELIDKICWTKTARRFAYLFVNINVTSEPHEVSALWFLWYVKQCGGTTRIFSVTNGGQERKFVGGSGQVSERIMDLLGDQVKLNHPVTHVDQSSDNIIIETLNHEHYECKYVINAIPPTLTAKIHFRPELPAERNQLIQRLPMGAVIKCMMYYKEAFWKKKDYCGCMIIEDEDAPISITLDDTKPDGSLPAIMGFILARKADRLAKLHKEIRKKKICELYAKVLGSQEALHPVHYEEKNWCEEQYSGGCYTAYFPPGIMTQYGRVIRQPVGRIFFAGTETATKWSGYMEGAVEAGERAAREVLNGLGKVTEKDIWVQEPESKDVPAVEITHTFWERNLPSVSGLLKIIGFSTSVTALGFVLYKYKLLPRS

Haemophilus influenzae = test: Antibacterial activity against Haemophilus influenzae by micro-broth technology; assay type: functional; in short: as §4
Staphylococcus aureus [28] = test: Antibacterial activity against […] in po dosed CD1 mouse systemic infection model assessed as mortality after 7 days; assay type: functional
Canis familiaris [29] = test: Bioavailability in dog at 20 mg/kg, po; assay type: ADME, organism-based, Canis lupus familiaris; conditions: in vivo
[30] = Volume of distribution at steady state in Sprague-Dawley rat at 10 mg/kg, iv; assay type: ADME, organism-based; set-up: dose 10 mg/kg, route intravenous; conditions: in vivo, read-out: Vdss
Enterococcus = test: Bacteriostatic activity against Enterococcus after 48 hrs by time kill study; assay type: functional, organism-based
[31] = Half life in mouse at 20 mg/kg, po; assay type: ADME, organism-based; set-up: dose 20 mg/kg, route oral; conditions: in vivo
Cytochrome P450 1A2 = molecular target: T2, Cytochrome P450 1A2 (Homo sapiens, UniProt P05177); test: Inhibition of human liver microsome CYP1A2; assay type: ADME, microsomes; in short: as §1
T2 sequence (P05177 whole entry): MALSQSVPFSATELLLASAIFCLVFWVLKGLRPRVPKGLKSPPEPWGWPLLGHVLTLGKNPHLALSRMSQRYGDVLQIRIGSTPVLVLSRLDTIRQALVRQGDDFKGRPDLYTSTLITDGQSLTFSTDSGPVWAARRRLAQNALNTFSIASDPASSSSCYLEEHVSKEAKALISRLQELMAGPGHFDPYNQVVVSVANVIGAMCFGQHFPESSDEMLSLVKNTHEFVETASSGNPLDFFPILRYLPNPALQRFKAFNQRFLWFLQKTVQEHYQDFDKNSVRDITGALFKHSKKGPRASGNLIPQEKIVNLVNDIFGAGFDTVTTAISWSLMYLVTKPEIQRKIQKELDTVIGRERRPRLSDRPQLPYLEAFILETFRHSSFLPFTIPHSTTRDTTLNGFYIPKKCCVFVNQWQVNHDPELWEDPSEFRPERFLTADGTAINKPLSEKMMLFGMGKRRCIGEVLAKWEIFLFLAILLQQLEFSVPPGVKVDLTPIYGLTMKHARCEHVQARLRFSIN

Sequence of Cytochrome P450 2D6 (P10635 whole entry): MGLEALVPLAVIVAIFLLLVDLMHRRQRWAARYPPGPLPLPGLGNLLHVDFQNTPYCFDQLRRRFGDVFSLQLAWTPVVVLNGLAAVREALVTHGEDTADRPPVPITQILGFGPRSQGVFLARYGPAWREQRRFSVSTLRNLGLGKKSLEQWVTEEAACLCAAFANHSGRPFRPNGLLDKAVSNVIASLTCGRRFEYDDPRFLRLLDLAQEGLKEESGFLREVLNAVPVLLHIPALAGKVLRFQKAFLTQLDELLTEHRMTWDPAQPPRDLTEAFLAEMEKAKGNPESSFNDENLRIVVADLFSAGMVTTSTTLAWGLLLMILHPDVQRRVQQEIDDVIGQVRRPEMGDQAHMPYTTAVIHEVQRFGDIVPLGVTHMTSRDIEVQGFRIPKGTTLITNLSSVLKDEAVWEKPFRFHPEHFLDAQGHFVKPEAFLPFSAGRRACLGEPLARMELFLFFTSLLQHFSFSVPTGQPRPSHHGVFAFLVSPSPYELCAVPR

NC(=O)[C@H]1CN(c2ccc([C@H]3CC[S@+]([O-])CC3)c(F)c2)C(=O)O1
IC50 (Cytochrome P450 2D6): > 900 µM
Cmax [1]: 15900 ng/mL
clearance [2]: 25.2 mL/min/kg
half-life [3]: 5.8 h
Ratio (Rattus norvegicus [4]): 4.5
IC50 (Cytochrome P450 2C9): > 900 µM
half-life [5]: 6.2 h
MIC (Staphylococcus aureus [6]): 4 µg/mL (≈ 11.8 µM)
MIC90 (Streptococcus pneumoniae [7]): 2 µg/mL (≈ 5.88 µM)
Activity (Staphylococcus): Active
AUC (Canis familiaris [8]): 76.2 µg·h/mL
IC50 (Cytochrome P450 3A4): > 900 µM
Activity (Rattus norvegicus [9]): 8%
Activity (Rattus norvegicus [10]): 62%
PD50 (Staphylococcus aureus [11]): 1.25 mg/kg
Activity (Rattus norvegicus [12]): 8%
MIC90 (Staphylococcus aureus [13]): 2 µg/mL (≈ 5.88 µM)
Activity (Streptococcus pneumoniae [14]): Active
AUC [15]: 48.3 µg·h/mL
IC50 (Escherichia coli): 3.4 µM
Activity (Rattus norvegicus [16]): Toxic
MIC90 (Enterococcus faecalis): 4 µg/mL (≈ 11.8 µM)
PD50 (Staphylococcus aureus [17]): 1.7 mg/kg
MIC (Moraxella catarrhalis): > 8 µg/mL
IC50 (Cytochrome P450 2C19): > 900 µM
Vd [18]: 3.3 L/kg
MIC90 (Enterococcus faecium): 4 µg/mL (≈ 11.8 µM)
Cmax [19]: 12300 ng/mL
AUC at 24 h [20]: 223 µg·h/mL
MIC (Streptococcus pyogenes): 4 µg/mL (≈ 11.8 µM)
AUC (Rattus norvegicus [21]): 109 µg·h/mL
Cmax [22]: 17900 ng/mL
Vd [23]: 0.7 L/kg
AUC at 24 h [24]: 619 µg·h/mL
Activity (Rattus norvegicus [25]): 8%
F (Rattus norvegicus [26]): 83%
IC50 [27]: 546 µM
MIC (Haemophilus influenzae): > 8 µg/mL
PD50 (Staphylococcus aureus [28]): <5 mg/kg
F (Canis familiaris [29]): 64%
Vd [30]: 6.2 L/kg
Activity (Enterococcus): Active
half-life [31]: 1.5 h
IC50 (Cytochrome P450 1A2): > 900 µM

From ChEMBL document CHEMBL1138317, “Antibacterial oxazolidinones possessing a novel C-5 side chain. (5R)-trans-3-[3-Fluoro-4- (1-oxotetrahydrothiopyran-4-yl)phenyl]-2- oxooxazolidine-5-carboxylic acid amide (PF-00422602), a new lead compound” (J Med Chem, 2007)
